The test system of series [1] is Mycobacterium tuberculosis. Put plainly: Antitubercular activity against Mycobacterium tuberculosis H37Rv assessed as growth inhibition after […] by agar microdilution method. The format is functional.
Series [2] in a line: Cytotoxicity against African green monkey Vero cells after 24 hrs by MTS assay. Type of series: cell-based. The conditions noted are these: chlorocebus sabaeus. On the technique in general: Tetrazolium assays rely on reduction of a dye to a coloured formazan, in cell work by metabolically active cells.
Another series concerns Candida albicans. Put plainly: Antifungal activity against Candida albicans isolated from patient assessed as growth inhibition after 24 to 48 hrs by microbroth dilution method. Type of series: functional. In short, it runs like this:
(§1)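 Broth microdilution susceptibility testing following NCCLS guidelines (reference standard M27-A for yeasts), run against a panel of bacterial and fungal strains.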
(Broth dilution looks for growth in wells or tubes with falling amounts of substance.)

The test system of another series is Klebsiella pneumoniae. Description: Antibacterial activity against Klebsiella pneumoniae ATCC 27736 assessed as growth inhibition after 24 hrs by microbroth dilution method. Type of series: functional. The conditions noted are these: ATCC 27736, 24 h. In short, it runs like this:
as §1

A further series concerns Escherichia coli. Description: Antibacterial activity against Escherichia coli ATCC 9637 assessed as growth inhibition after 24 hrs by microbroth dilution method. Type of series: functional. The following applies: W. The method in brief:
as §1

Another series deals with Cryptococcus neoformans. Description: Antifungal activity against Cryptococcus neoformans CDRI isolate assessed as growth inhibition after 24 to 48 hrs by microbroth dilution method. The format is functional. The method in brief:
as §1

The subject of a further series is Aspergillus fumigatus. Description: Antifungal activity against Aspergillus fumigatus isolated from patient assessed as growth inhibition after 72 to 96 hrs by microbroth dilution method. The format is functional. In short, it runs like this: as §1
Series [3] in a line: Selectivity index, ratio of CC50 for African green monkey Vero cells to MIC for Mycobacterium tuberculosis H37Rv. The format is functional.
A further series concerns Sporothrix schenckii. Description: Antifungal activity against Sporothrix schenckii isolated from patient assessed as growth inhibition after 72 to 96 hrs by microbroth dilution method. The format is functional. In short, it runs like this:
as §1

The subject of a further series is Pseudomonas aeruginosa. Description: Antibacterial activity against Pseudomonas aeruginosa ATCC BAA427 assessed as growth inhibition after 24 hrs by microbroth dilution method. The format is functional. The following applies: ATCC BAA427, 24 h. The method in brief:
as §1

A further series has as its system Staphylococcus aureus. Put plainly: Antibacterial activity against Staphylococcus aureus ATCC 25923 assessed as growth inhibition after 24 hrs by microbroth dilution method. The format is functional. The conditions noted are these: ATCC 25923, 24 h. The method in brief:
as §1

The subject of the next series is Candida parapsilosis. Put plainly: Antifungal activity against Candida parapsilosis ATCC 22019 assessed as growth inhibition after 24 to 48 hrs by microbroth dilution method. Type of series: functional. The conditions noted are these: Lodderomyces parapsilosis. The method in brief:
as §1

Series [4] deals with Trichophyton mentagrophytes. Put plainly: Antifungal activity against Trichophyton mentagrophytes isolated from patient assessed as growth inhibition after 72 to 96 hrs by microbroth dilution method. The format is functional. The method in brief:
as §1

A short description of series [5]: Mean residence time in Sprague-Dawley rat at 10 mg/kg, po. Type of series: ADME, organism-based. Details: dose 10 mg/kg, route oral. The following applies: in vivo. In short, it runs like this:
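Male Sprague-Dawley rats were given a single oral dose of 10 mg/kg. Serum concentration-time profiles were followed, and pharmacokinetic parameters, including mean residence time and clearance, were derived from them.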

The text below walks through data of ChEMBL document CHEMBL2440028, “Identification of 1-[4-Benzyloxyphenyl)-but-3-enyl]-1H-azoles as New Class of Antitubercular and Antimicrobial Agents” (ACS Med Chem Lett, 2013).

SMILES strings stand for the structures. ≈ marks a conversion by molar mass, not a printed value.

The term MIC denotes the lowest concentration found to suppress growth. For orientation: CC50 means the concentration that lowers cell viability or growth by half. As usually defined, the MRT is the average time that molecules of a dose stay in the body.

`NNC(=O)c1ccncc1` [ISONIAZID]: in series [1], the MIC was determined as 0.025 µg/mL (≈ 0.182 µM).

In series [2], `c1ccc2sc(SC(c3ccc(OCc4ccc(OCCN5CCCCC5)cc4)cc3)C3CC3)nc2c1` (stereo not given) displayed a CC50 at 24 h of 100 µg/mL (≈ 188 µM). Moreover, the MIC in series [1] was 3.12 µg/mL (≈ 5.88 µM); with Candida albicans, 6.25 µg/mL (≈ 11.8 µM); in the series on Klebsiella pneumoniae, above 50 µg/mL; in the series on Escherichia coli, above 50 µg/mL; with Cryptococcus neoformans, 50 µg/mL (≈ 94.2 µM); in the series with Aspergillus fumigatus, 25 µg/mL (≈ 47.1 µM). Besides, the MIC is 12.5 µg/mL (≈ 23.6 µM) in the series with Sporothrix schenckii; above 50 µg/mL in the series on Pseudomonas aeruginosa; 12.5 µg/mL (≈ 23.6 µM) with Staphylococcus aureus; above 50 µg/mL in the series with Candida parapsilosis; 6.25 µg/mL (≈ 11.8 µM) in series [4]. In series [3], the “Selectivity Index” value was 32.2.

Regarding `c1ccc2c(c1)ncn2C(c1ccc(OCc2ccc(OCCN3CCCCC3)cc2)cc1)C1CC1` (stereo not given), in series [1], the minimal inhibitory concentration (MIC) turned out to be 12.5 µg/mL (≈ 26 µM).

Regarding `Brc1ccc(COc2ccc(/C=C/CCn3cncn3)cc2)cc1`, the MIC in series [1] is 4.78 µg/mL (≈ 12.4 µM).

In [5], `C(=C\c1ccc(OCc2ccccc2)cc1)/CCSc1nc2ccccc2s1` came in with an MRT of 6.02 h.

On to `O=[N+]([O-])c1cnc(NC(c2ccc(OCc3ccccc3)cc2)C2CC2)s1` (stereo not given), for which the MIC in [1] is above 25 µg/mL.

As to `Fc1ccc2nc(NC(c3ccc(OCc4ccc(OCCN5CCCCC5)cc4)cc3)C3CC3)sc2c1` (stereo not given), in series [2], the CC50 at 24 h is 4.93 µg/mL (≈ 9.27 µM). Moreover, the MIC in [1] was determined as 6.25 µg/mL (≈ 11.8 µM). Besides, the “Selectivity Index” value in [3] is listed as 0.78.

`OC(Cn1cncn1)(Cn1cncn1)c1ccc(F)cc1F` [FLUCONAZOLE]: the minimum inhibitory concentration (MIC) in series [1] is 2.83 µg/mL (≈ 9.22 µM); with Candida albicans, 1 µg/mL (≈ 3.27 µM); with Cryptococcus neoformans, 2 µg/mL (≈ 6.53 µM); in the series on Aspergillus fumigatus, above 32 µg/mL; with Sporothrix schenckii, 4 µg/mL (≈ 13.1 µM); with Candida parapsilosis, 0.5 µg/mL (≈ 1.63 µM). Besides, the minimal inhibitory concentration (MIC) in [4] was 16 µg/mL (≈ 52.2 µM).

Regarding `C(=C\c1ccc(OCc2ccccc2)cc1)/CCSc1nc2ccccc2[nH]1`, in series [1], the MIC is above 25 µg/mL.

For the compound `ClCC/C=C/c1ccc(OCc2ccc(OCCN3CCCCC3)cc2)cc1`, the MIC in series [1] was found to be 4.46 µg/mL (≈ 11.2 µM).

The compound `Cc1cnn(CC/C=C/c2ccc(OCc3ccc(Br)cc3)cc2)c1` displayed a mean residence time MRT in [5] of 7.17 h.

`Cc1cnn(C(c2ccc(OCc3ccccc3Cl)cc2)C2CC2)c1` (stereo not given): in [1], the minimum inhibitory concentration (MIC) is 12.5 µg/mL (≈ 35.4 µM).

`c1ccc(COc2ccc(C(C3CC3)n3cnc4ccccc43)cc2)cc1` (stereo not given): the minimum inhibitory concentration (MIC) in [1] was 12.5 µg/mL (≈ 35.3 µM).

Take `COc1ccc(COc2ccc(C(C3CC3)n3cnc4ccccc43)cc2)cc1` (stereo not given): the minimal inhibitory concentration (MIC) in series [1] was above 12.5 µg/mL.

Consider `CC1(C)S[C@@H]2[C@H](NC(=O)[C@H](N)c3ccccc3)C(=O)N2[C@H]1C(=O)O` [AMPICILLIN], for which the minimum inhibitory concentration (MIC) is 50 µg/mL (≈ 143 µM) in the series with Klebsiella pneumoniae, 3.12 µg/mL (≈ 8.93 µM) in the series on Escherichia coli, above 50 µg/mL in the series on Pseudomonas aeruginosa and 0.04 µg/mL (≈ 0.114 µM) in the series with Staphylococcus aureus.

Turning to `CC[C@@H](CO)NCCN[C@@H](CC)CO` [ETHAMBUTOL], the MIC in series [1] was determined as 2 µg/mL (≈ 9.79 µM).

Regarding `c1ccc(COc2ccc(C(Nn3cnnc3)C3CC3)cc2)cc1` (stereo not given), the MIC in series [1] was above 12.5 µg/mL.

For the compound `c1cc(OCCN2CCCCC2)ccc1COc1ccc(C(Nn2cnnc2)C2CC2)cc1` (stereo not given), in series [1], the MIC came to 50 µg/mL (≈ 112 µM).

Take `c1ccc(COc2ccc(C(Nc3nc4ccccc4s3)C3CC3)cc2)cc1` (stereo not given): the mean residence time MRT in series [5] came out at 7.9 h.

On to `Clc1ccc(COc2ccc(C(C3CC3)n3cncn3)cc2)cc1` (stereo not given), for which the MIC in series [1] amounted to 12.5 µg/mL (≈ 36.8 µM).

Regarding `c1ccc2oc(NC(c3ccc(OCc4ccc(OCCN5CCCCC5)cc4)cc3)C3CC3)nc2c1` (stereo not given), the CC50 at 24 h in [2] worked out at 11.7 µg/mL (≈ 23.5 µM). For the same compound, the minimum inhibitory concentration (MIC) is 6.25 µg/mL (≈ 12.6 µM) in series [1]; 12.5 µg/mL (≈ 25.1 µM) with Candida albicans; above 50 µg/mL with Klebsiella pneumoniae; above 50 µg/mL in the series on Escherichia coli; 50 µg/mL (≈ 100 µM) with Cryptococcus neoformans; above 50 µg/mL in the series with Aspergillus fumigatus. Moreover, the MIC in the series on Sporothrix schenckii was 25 µg/mL (≈ 50.2 µM); in the series on Pseudomonas aeruginosa it was above 50 µg/mL; in the series on Staphylococcus aureus, 25 µg/mL (≈ 50.2 µM); in the series with Candida parapsilosis, 50 µg/mL (≈ 100 µM); in [4], 12.5 µg/mL (≈ 25.1 µM). In addition, in series [3], the “Selectivity Index” value came to 1.87.

`O=[N+]([O-])c1cn(C(c2ccc(OCc3ccc(F)cc3)cc2)C2CC2)cn1` (stereo not given): the MIC in series [1] was found to be 12.5 µg/mL (≈ 34 µM).

Regarding `COc1ccc(COc2ccc(/C=C/CCSc3nc4ccccc4[nH]3)cc2)cc1`, the MIC in series [1] is above 12.5 µg/mL.

In [5], `C(=C\c1ccc(OCc2ccccc2)cc1)/CCn1cnc2ccccc21` returned a mean residence time MRT of 3.22 h.

For the compound `c1ccc2[nH]c(SC(c3ccc(OCc4ccc(OCCN5CCCCC5)cc4)cc3)C3CC3)nc2c1` (stereo not given), the MIC in [1] is above 50 µg/mL.

As for `Brc1ccc(COc2ccc(C(C3CC3)n3cncn3)cc2)cc1` (stereo not given), in series [1], the MIC turned out to be 25 µg/mL (≈ 65.1 µM).

On to `COc1ccc(COc2ccc(C(C3CC3)n3ccnc3)cc2)cc1` (stereo not given), for which the minimal inhibitory concentration (MIC) in series [1] was 12.5 µg/mL (≈ 37.4 µM); with Candida albicans it was 25 µg/mL (≈ 74.8 µM); with Klebsiella pneumoniae it was 25 µg/mL (≈ 74.8 µM); in the series on Escherichia coli, above 50 µg/mL; with Cryptococcus neoformans it was 50 µg/mL (≈ 150 µM); in the series with Aspergillus fumigatus, 6.25 µg/mL (≈ 18.7 µM). The MIC in the series on Sporothrix schenckii was determined as 3.12 µg/mL (≈ 9.33 µM); in the series with Pseudomonas aeruginosa, 50 µg/mL (≈ 150 µM); in the series with Staphylococcus aureus, 25 µg/mL (≈ 74.8 µM); in the series on Candida parapsilosis, 50 µg/mL (≈ 150 µM); in series [4], 3.12 µg/mL (≈ 9.33 µM).

As to `Clc1ccccc1C(c1ccccc1)(c1ccccc1)n1ccnc1` [CLOTRIMAZOLE], the MIC is 0.25 µg/mL (≈ 0.725 µM) with Candida albicans; 0.25 µg/mL (≈ 0.725 µM) in the series on Cryptococcus neoformans; 8 µg/mL (≈ 23.2 µM) in the series on Aspergillus fumigatus; 4 µg/mL (≈ 11.6 µM) in the series on Sporothrix schenckii; 1 µg/mL (≈ 2.9 µM) in the series with Candida parapsilosis; 2 µg/mL (≈ 5.8 µM) in [4].

In turn, `OC(c1ccc(OCc2ccc(OCCN3CCCCC3)cc2)cc1)C1CC1` (stereo not given) returned a half-maximal cytotoxic concentration (CC50) at 24 h in series [2] above 50 µg/mL. The MIC in [1] was determined as 3.12 µg/mL (≈ 8.18 µM). In series [3], the “Selectivity Index” value is above 10.

As for `Clc1ccc(COc2ccc(/C=C/CCn3nnc4ccccc43)cc2)cc1`, in series [1], the MIC is above 12.5 µg/mL.

For the compound `CCCCSc1nc2ccccc2n1CC/C=C/c1ccc(OCc2ccccc2)cc1`, in [1], the minimum inhibitory concentration (MIC) was above 12.5 µg/mL.

On to `C(=C\c1ccc(OCc2ccccc2)cc1)/CCn1cncn1`, for which the MIC in series [1] was above 25 µg/mL.

As to `Cc1cnn(C(c2ccc(OCc3ccc(Br)cc3)cc2)C2CC2)c1` (stereo not given), the MIC in series [1] was above 50 µg/mL.

With `Clc1ccc(COc2ccc(/C=C/CCn3cnc4ccccc43)cc2)cc1`, the MIC in [1] is 6.25 µg/mL (≈ 16.1 µM).

As for `c1ccc(COc2ccc(C(C3CC3)n3cncn3)cc2)cc1` (stereo not given), the minimum inhibitory concentration (MIC) in [1] is above 12.5 µg/mL.

Take `O=[N+]([O-])c1cn(CC/C=C/c2ccc(OCc3ccc(F)cc3)cc2)cn1`: the MIC in series [1] worked out at 50 µg/mL (≈ 136 µM).

Turning to `c1ccc(COc2ccc(C(C3CC3)n3ccnc3)cc2)cc1` (stereo not given), in series [1], the MIC turned out to be 12.5 µg/mL (≈ 41.1 µM).

Regarding `c1ccc2sc(NC(c3ccc(OCc4ccc(OCCN5CCCCC5)cc4)cc3)C3CC3)nc2c1` (stereo not given), the MIC in series [1] came out at 12.5 µg/mL (≈ 24.3 µM).
